Calls of active or inactive are those of the source. No cut-off for these calls is given here.
How the values were obtained:
[1] = tested on: PC-3; assay: Induction of microtubule polymerization in human PC3 cells assessed as bundled sheet like pattern at 200 nM after 24 hrs by DAPI staining-based immunofluorescence microscopic analysis; type: cell-based
Outline: (§1)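 PC-3 cells grown on chamber slides 36 h, then treated 24 h (test agents 2, 5 or 10 μM; reference agents 200 nM); fixed in 4% paraformaldehyde, permeabilized with 0.5% Triton X-100, stained with anti-α-tubulin monoclonal plus FITC secondary and DAPI for nuclei; spindle and microtubule morphology by fluorescence microscopy.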

[2] = molecular target: T1, Tubulin (Homo sapiens) (UniProt P68371+Q9H4B7+P0DPH7+P68366+Q13509+Q71U36+P04350+Q3ZCM7+P07437+P68363+Q9BQE3+Q6PEY2+Q13885+Q9BVA1+Q9BUF5); assay: Induction of tubulin (unknown origin) polymerization at 3 uM by fluorescence assay; type: protein-complex assay
Outline: (§2)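 Cell-free tubulin polymerization kit; tubulin mixed with DMSO control, 500 μM CaCl2, 3 μM paclitaxel or test compounds at 15 or 30 μM; polymerization followed kinetically by fluorescence, excitation 340 nm, emission 420 nm, in a temperature-regulated fluorimeter. Three independent experiments in triplicate.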

[3] = tested on: T47D; assay: Cytotoxicity against human T47D cells; type: functional
Outline: (§3)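 NCI-60 human tumor cell line screen run by standard NCI protocol: single-dose prescreen at 10 μM, then multi-dose testing of compounds giving over 50% growth inhibition; GI50 = concentration for 50% growth inhibition.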

[4] = tested on: DU-145; assay: Cytotoxicity against human DU145 cells; type: functional; outline: as §3
[5] = tested on: OVCAR-3; assay: Cytotoxicity against human OVCAR3 cells; type: functional; outline: as §3
[6] = tested on: RXF 393; assay: Cytotoxicity against human RXF393 cells; type: functional; outline: as §3
[7] = tested on: LOX IMVI; assay: Cytotoxicity against human LOXIMVI cells; type: functional
[8] = tested on: SNB-19; assay: Cytotoxicity against human SNB19 cells; type: functional; outline: as §3
[9] = tested on: NCI-H322M; assay: Cytotoxicity against human NCI-H322M cells; type: functional; outline: as §3
[10] = tested on: HCT-116; assay: Cytotoxicity against human HCT116 cells; type: functional; outline: as §3
[11] = tested on: MOLT-4; assay: Cytotoxicity against human MOLT4 cells; type: functional; outline: as §3
[12] = tested on: HEK-293T; assay: Inhibition of TNF-alpha induced NF-kapppaB activation in HEK293T cells at 1.25 uM incubated 1 hr prior to TNF-alpha addition measured after 18 hrs by luciferase reporter gene assay; type: cell-based; conditions: Homo sapiens
Outline: (§4)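 HEK 293T cells transiently transfected 12 h with pNFκB-luc and pRL-TK, pretreated 1 h with compound (0.31–2.50 μM) or DMSO, then stimulated with TNF-α 25 ng/mL for 18 h; firefly and Renilla luciferase read by dual-luciferase assay. Data from one of three independent experiments.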

[13] = tested on: HEK-293T; assay: Inhibition of TNF-alpha induced NF-kapppaB activation in HEK293T cells at 0.62 uM incubated 1 hr prior to TNF-alpha addition measured after 18 hrs by luciferase reporter gene assay; type: cell-based; conditions: Homo sapiens; outline: as §4
[14] = tested on: HEK-293T; assay: Inhibition of TNF-alpha induced NF-kapppaB activation in HEK293T cells at 0.31 uM incubated 1 hr prior to TNF-alpha addition measured after 18 hrs by luciferase reporter gene assay; type: cell-based; conditions: Homo sapiens; outline: as §4
[15] = tested on: HEK-293T; assay: Inhibition of TNF-alpha induced NF-kapppaB activation in HEK293T cells incubated 1 hr prior to TNF-alpha addition measured after 18 hrs by luciferase reporter gene assay; type: cell-based; conditions: Homo sapiens; outline: as §4
[16] = tested on: HCT-116; assay: Cell cycle arrest in human HCT116 cells assessed as accumulation at G0/G1 phase at 2 uM after 12 hrs by propidium iodide staining-based FACS analysis (reference value: 54.63 to 55.88 %); type: functional
[17] = tested on: HCT-116; assay: Cell cycle arrest in human HCT116 cells assessed as accumulation at G0/G1 phase at 1 uM after 12 hrs by propidium iodide staining-based FACS analysis (reference value: 54.63 to 55.88 %); type: functional
[18] = tested on: HCT-116; assay: Cell cycle arrest in human HCT116 cells assessed as accumulation at S phase at 2 uM after 12 hrs by propidium iodide staining-based FACS analysis (reference value: 20.48 to 23.62 %); type: functional
[19] = tested on: HCT-116; assay: Cell cycle arrest in human HCT116 cells assessed as accumulation at S phase at 1 uM after 12 hrs by propidium iodide staining-based FACS analysis (reference value: 20.48 to 23.62 %); type: functional
[20] = tested on: HCT-116; assay: Cell cycle arrest in human HCT116 cells assessed as accumulation at G2/M phase after 12 hrs by propidium iodide staining-based FACS analysis; type: functional
[21] = tested on: HCT-116; assay: Cell cycle arrest in human HCT116 cells assessed as reduction in G0/G1 phase after 12 hrs by propidium iodide staining-based FACS analysis; type: functional
[22] = tested on: HCT-116; assay: Cell cycle arrest in human HCT116 cells assessed as accumulation at G2/M phase at 1 uM after 12 hrs by propidium iodide staining-based FACS analysis (reference value: 20.40 to 22.32 %); type: functional
[23] = species on record: Homo sapiens; assay: Induction of microtubule depolymerization in human PC3 interphase cells at 2 uM after 24 hrs by DAPI staining-based immunofluorescence microscopic analysis; type: cell-based; outline: as §1
[24] = molecular target: T1, Tubulin (Homo sapiens); assay: Inhibition of tubulin (unknown origin) polymerization assessed as destabilization of microtubule at 15 uM by fluorescence assay; type: protein-complex assay; outline: as §2
[25] = tested on: HCT-116; assay: Induction of apoptosis in human HCT116 cells assessed as late apoptotic cells at 2 uM after 24 hrs by AnnexinV-FITC/PI staining-based flow cytometry (reference value: 2.53 %); type: functional
[26] = tested on: HCT-116; assay: Induction of apoptosis in human HCT116 cells assessed as early apoptotic cells at 2 uM after 24 hrs by AnnexinV-FITC/PI staining-based flow cytometry (reference value: 2.17 %); type: functional
[27] = tested on: HCT-116; assay: Induction of apoptosis in human HCT116 cells assessed as late apoptotic cells at 1 uM after 24 hrs by AnnexinV-FITC/PI staining-based flow cytometry (reference value: 2.53 %); type: functional
[28] = tested on: HCT-116; assay: Induction of apoptosis in human HCT116 cells assessed as early apoptotic cells at 1 uM after 24 hrs by AnnexinV-FITC/PI staining-based flow cytometry (reference value: 2.17 %); type: functional
[29] = tested on: HCT-116; assay: Induction of apoptosis in human HCT116 cells at 2 uM after 24 hrs by AnnexinV-FITC/PI staining-based flow cytometry; type: functional
[30] = tested on: HCT-116; assay: Induction of apoptosis in human HCT116 cells at 1 uM after 24 hrs by AnnexinV-FITC/PI staining-based flow cytometry; type: functional
[31] = tested on: HCT-116; assay: Induction of apoptosis in human HCT116 cells after 24 hrs by AnnexinV-FITC/PI staining-based flow cytometry; type: functional, cell-based
[32] = species on record: Homo sapiens; assay: Induction of microtubule depolymerization in human PC3 mitotic cells assessed as abnormal spindles at 2 uM after 24 hrs by DAPI staining-based immunofluorescence microscopic analysis; type: cell-based; outline: as §1
[33] = tested on: HEK-293T; assay: Inhibition of TNF-alpha induced NF-kapppaB activation in HEK293T cells at 1.25 to 5 uM incubated 1 hr prior to TNF-alpha addition measured after 18 hrs by luciferase reporter gene assay; type: cell-based; conditions: Homo sapiens
[34] = molecular target: T1, Tubulin (Homo sapiens); assay: Induction of tubulin (unknown origin) polymerization at 30 uM by fluorescence assay; type: protein-complex assay; outline: as §2
[35] = tested on: PC-3; assay: Induction of microtubule depolymerization in human PC3 cells at 200 nM after 24 hrs by DAPI staining-based immunofluorescence microscopic analysis; type: cell-based; outline: as §1

## CC(=O)O[C@H]1C(=O)[C@@]2(C)[C@H]([C@H](OC(=O)c3ccccc3)[C@]3(O)C[C@H](OC(=O)[C@H](O)[C@@H](NC(=O)c4ccccc4)c4ccccc4)C(C)=C1C3(C)C)[C@]1(OC(C)=O)CO[C@@H]1C[C@@H]2O [PACLITAXEL]
[1]
  Activity: Active
[2]
  Activity: Active
[3]
  GI50: 0.01 µM
[4]
  GI50: 0.032 µM
[5]
  GI50: 0.02 µM
[6]
  GI50: 0.05 µM
[7]
  GI50: 0.016 µM
[8]
  GI50: 0.04 µM
[9]
  GI50: 0.05 µM
[10]
  GI50: 0.01 µM
[11]
  GI50: 0.032 µM

## C=C1C(=O)C[C@H](OC(C)=O)[C@@]2(C)[C@@H](OC(C)=O)[C@H](OC(=O)c3ccccc3)C3=C(C)[C@@H](OC(=O)[C@H](O)[C@@H](NC(=O)c4ccccc4)c4ccccc4)C[C@@]3(C(C)(C)O)[C@@H](OC(C)=O)[C@H]12
[12]
  inhibition: 37%
[13]
  inhibition: 27%
[14]
  inhibition: 14%
[15]
  inhibition: Dose-dependent effect
[16]
  Activity: 44.75%
[17]
  Activity: 55.02%
[18]
  Activity: 18.27%
[19]
  Activity: 14.39%
[20]
  Activity: Dose-dependent effect
[21]
  Activity: Dose-dependent effect
[22]
  Activity: 29.81%
[23]
  Activity: Active
[24]
  inhibition: Active
[25]
  Activity: 14%
[26]
  Activity: 5.87%
[27]
  Activity: 2.82%
[28]
  Activity: 2.11%
[29]
  Activity: 20.36%
[30]
  Activity: 8.54%
[31]
  Activity: Dose-dependent effect
[3]
  GI50: 1.86 µM
[4]
  GI50: 1.59 µM
[5]
  GI50: 1.72 µM
[6]
  GI50: 1.29 µM
[7]
  GI50: 1.86 µM
[8]
  GI50: 33.7 µM
[9]
  GI50: 18.5 µM
[10]
  GI50: 1.28 µM
[32]
  Activity: Active
[11]
  GI50: 0.65 µM

## C=C1C(=O)C=C[C@@]2(C)[C@@H](OC(C)=O)[C@H](OC(=O)c3ccccc3)C3=C(C)[C@@H](OC(=O)[C@H](O)[C@@H](NC(=O)c4ccccc4)c4ccccc4)C[C@@]3(C(C)(C)O)[C@@H](OC(C)=O)[C@H]12
[3]
  GI50: 1.7 µM
[4]
  GI50: 1.66 µM
[5]
  GI50: 1.33 µM
[6]
  GI50: 0.52 µM
[7]
  GI50: 1.57 µM
[8]
  GI50: 15.3 µM
[9]
  GI50: 4.69 µM
[10]
  GI50: 0.77 µM
[11]
  GI50: 2.48 µM

## C=C1C(=O)O[C@@H]2C3O[C@]3(C)CC/C=C(\C)CC[C@@H]12 (some centres not stated)
[33]
  inhibition: Active
[5]
  GI50: 19.9 µM
[6]
  GI50: 12.6 µM
[8]
  GI50: 63.1 µM
[9]
  GI50: 19.9 µM
[10]
  GI50: 10 µM
[11]
  GI50: 15.8 µM

## CC(=O)O[C@H]1C[C@H]2OC[C@@]2(OC(C)=O)[C@H]2[C@H](OC(C)=O)[C@]3(C(C)(C)O)C[C@H](OC(=O)[C@H](O)[C@@H](NC(=O)OC(C)(C)C)c4ccccc4)C(C)=C3[C@@H](OC(=O)c3ccccc3)[C@H](OC(C)=O)[C@]12C
[34]
  Activity: Active
[33]
  inhibition: inactive
[3]
  GI50: 38.9 µM
[4]
  GI50: 21.4 µM
[5]
  GI50: 15.5 µM
[6]
  GI50: 12.6 µM
[7]
  GI50: 21.4 µM
[8]
  GI50: 33.1 µM
[9]
  GI50: 50.1 µM
[10]
  GI50: 16.2 µM
[11]
  GI50: 42.7 µM

## COc1ccc(/C=C\c2cc(OC)c(OC)c(OC)c2)cc1O
[35]
  Activity: Active

## C=C1[C@@H](OC(=O)[C@@H](O)[C@H](NC(=O)OC(C)(C)C)c2ccccc2)C[C@H](OC(C)=O)[C@@]2(C)[C@@H](OC(C)=O)[C@H](OC(=O)c3ccccc3)C3=C(C)[C@@H](O)C[C@@]3(C(C)(C)O)[C@@H](OC(C)=O)[C@H]12
[3]
  GI50: > 100 µM
[4]
  GI50: 72.4 µM
[5]
  GI50: 28.4 µM
[6]
  GI50: 26.6 µM
[7]
  GI50: > 100 µM
[8]
  GI50: > 100 µM
[9]
  GI50: > 100 µM
[10]
  GI50: 45.2 µM
[11]
  GI50: 83.3 µM

## C=C1C(=O)C=C[C@@]2(C)[C@@H](OC(C)=O)[C@H](OC(=O)c3ccccc3)C3=C(C)[C@@H](OC(=O)[C@H](O)[C@@H](NC(=O)OC(C)(C)C)c4ccccc4)C[C@@]3(C(C)(C)O)[C@@H](OC(C)=O)[C@H]12
[3]
  GI50: 4.78 µM
[4]
  GI50: 6.05 µM
[5]
  GI50: 3.19 µM
[6]
  GI50: 2.08 µM
[7]
  GI50: 2.2 µM
[8]
  GI50: > 100 µM
[9]
  GI50: 24.6 µM
[10]
  GI50: 1.87 µM
[11]
  GI50: 3.78 µM

Reference: ChEMBL document CHEMBL2385032, “Dual-functional abeo-taxane derivatives destabilizing microtubule equilibrium and inhibiting NF-κB activation” (2013)
